Source: publication PMC7315603 (ACS Omega, 2020)
Converted amounts (≈) assume the structure as drawn. “And” between values parts separate entries of the source, which are not always exact repeats. Identical values can stand only once. Like-named read-outs stand apart in the source and are kept apart here. Where a SMILES comes first, the peptide text is derived from it. [ ]: non-standard residue; d: D form. dPhe(4-Cl) = N[C@H](Cc1ccc(Cl)cc1)C(=O)O; aIle = CC[C@@H](C)[C@H](N)C(=O)O; dPhLac = O=C(O)[C@H](O)Cc1ccccc1; Sar = CNCC(=O)O

Legend:
P. falciparum strain 3D7 [1] = assay: microbe, parasite or virus in culture; settings: Plasmodium falciparum, 3D7, read-out: IC50 (P. falciparum 3D7)
human serum albumin = human serum albumin (Homo sapiens, UniProt P02768); assay: Human serum albumin binding; format: in vitro ADME
human serum albumin, sequence (P02768 25-609): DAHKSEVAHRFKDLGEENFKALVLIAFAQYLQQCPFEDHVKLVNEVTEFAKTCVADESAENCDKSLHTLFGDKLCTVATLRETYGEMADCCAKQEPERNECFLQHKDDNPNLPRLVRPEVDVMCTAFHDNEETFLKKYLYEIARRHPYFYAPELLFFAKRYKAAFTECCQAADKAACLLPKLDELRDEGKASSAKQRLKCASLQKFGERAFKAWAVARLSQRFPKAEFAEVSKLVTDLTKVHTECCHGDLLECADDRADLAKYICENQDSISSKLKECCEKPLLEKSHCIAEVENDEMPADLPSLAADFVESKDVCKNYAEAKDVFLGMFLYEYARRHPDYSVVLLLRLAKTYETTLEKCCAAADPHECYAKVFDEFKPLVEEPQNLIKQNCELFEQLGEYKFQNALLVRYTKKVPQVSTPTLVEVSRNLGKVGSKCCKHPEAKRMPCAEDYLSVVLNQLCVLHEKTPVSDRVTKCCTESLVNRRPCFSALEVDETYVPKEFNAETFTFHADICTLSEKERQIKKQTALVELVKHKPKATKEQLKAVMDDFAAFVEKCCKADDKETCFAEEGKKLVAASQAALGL

M. tuberculosis H37Rv = settings: drug-susceptible Mtb H37Rv; 6 days + 48 h resazurin
Mycobacterium vaccae = assay: MIC against Mycobacterium vaccae, microplate alamar blue broth dilution assay; format: cell-based
P. falciparum strain 3D7 [2] = settings: strain 3D7, 3 h
[3] = Plasma stability, mouse plasma; format: in vitro ADME
How it was run: (§1)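 Test compound incubated in human or mouse plasma for 2 h at 37 °C. The amount of compound remaining afterward was quantified and reported as percent remaining.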

[4] = Intrinsic microsomal clearance, human liver microsomes; format: in vitro ADME; settings: for intrinsic microsomal clearance (Clint), human: human liver microsomes
[5] = Plasma stability, human plasma; format: in vitro ADME; settings: 2 h incubation at 37 °C
How it was run: as §1

[6] = Kinetic aqueous solubility; format: physicochemical
[7] = Intrinsic microsomal clearance, mouse liver microsomes; format: in vitro ADME; settings: for intrinsic microsomal clearance (Clint), mouse: mouse liver microsomes
Plasmodium falciparum = settings: natural product; cited from earlier work
M. tuberculosis H37Ra = settings: natural product; cited from earlier work

CCN(CC)CCCC(C)Nc1ccnc2cc(Cl)ccc12 (centres unmarked) [CQ, chloroquine]
IC50 (P. falciparum strain 3D7 [1]): 0.005 µM

CC[C@@H](C)[C@@H]1NC(=O)[C@@H](Cc2ccccc2)OC(=O)CN(C)C(=O)[C@H]([C@H](C)CC)NC(=O)[C@@H](Cc2ccccc2)OC(=O)CN(C)C1=O [Compound 9] (cyclo([Sar][dPhLac][aIle][Sar][dPhLac][aIle]))
IC50: > 100 µM
% human serum albumin binding (%HSA) (human serum albumin): 88%
MIC (Mtb H37Rv) (M. tuberculosis H37Rv): > 80 µM
MIC (M. vaccae) (Mycobacterium vaccae): 18.8 µM (≈ 12.5 µg/mL)
IC50 (P. falciparum strain 3D7 [2]): 2.3 µM
remaining at 2 h [3]: 18%
stability in human microsomes (in words) [4]: moderate stability
intrinsic microsomal clearance (Clint), human [4]: 46.53 mL/(min g) tissue
plasma stability (% remaining), human plasma [5]: 103%
solubility kinetic [6]: > 180 µg/mL
stability in mouse microsomes (in words) [7]: low stability
intrinsic microsomal clearance (Clint), mouse [7]: 38.3 mL/(min g) tissue

CC(C)C[C@@H]1NC(=O)[C@@H](Cc2ccccc2)OC(=O)CN(C)C(=O)[C@H](CC(C)C)NC(=O)[C@@H](Cc2ccccc2)OC(=O)CN(C)C1=O [Compound 10] (cyclo(L[Sar][dPhLac]L[Sar][dPhLac]))
solubility kinetic [6]: > 180 µg/mL

CC(C)[C@@H]1NC(=O)[C@@H](Cc2ccccc2)OC(=O)CN(C)C(=O)[C@H](C(C)C)NC(=O)[C@@H](Cc2ccccc2)OC(=O)CN(C)C1=O [Compound 11] (cyclo([Sar][dPhLac]V[Sar][dPhLac]V))
IC50: > 100 µM
IC50 (P. falciparum strain 3D7 [2]): 7.5 µM
solubility kinetic [6]: 80 µg/mL (≈ 126 µM)

CN1CC(=O)O[C@H](Cc2ccccc2)C(=O)NCC(=O)N(C)CC(=O)O[C@H](Cc2ccccc2)C(=O)NCC1=O [Compound 12] (cyclo(G[Sar][dPhLac]G[Sar][dPhLac]))
IC50: > 100 µM
% human serum albumin binding (%HSA) (human serum albumin): 54.7%
IC50 (P. falciparum strain 3D7 [2]): 20.1 µM
remaining at 2 h [3]: 0%
intrinsic microsomal clearance (Clint), human [4]: 34.00 mL/(min g) tissue
solubility kinetic [6]: 81 µg/mL (≈ 147 µM)
intrinsic microsomal clearance (Clint), mouse [7]: 52.00 mL/(min g) tissue

CC[C@H](C)[C@@H]1NC(=O)[C@@H](Cc2ccccc2)OC(=O)CNC(=O)[C@H]([C@@H](C)CC)NC(=O)[C@@H](Cc2ccccc2)OC(=O)CNC1=O [Compound 13] (cyclo(G[dPhLac]IG[dPhLac]I))
IC50: > 100 µM
% human serum albumin binding (%HSA) (human serum albumin): 91.02%
IC50 (P. falciparum strain 3D7 [2]): 13.8 µM
remaining at 2 h [3]: 0%
intrinsic microsomal clearance (Clint), human [4]: 32.80 mL/(min g) tissue
solubility kinetic [6]: 6 µg/mL (≈ 9.42 µM)
intrinsic microsomal clearance (Clint), mouse [7]: 65.90 mL/(min g) tissue

CC(C)[C@@H]1NC(=O)[C@@H](Cc2ccccc2)NC(=O)CN(C)C(=O)[C@H](C(C)C)NC(=O)[C@@H](Cc2ccccc2)NC(=O)CN(C)C1=O [Compound 15] (cyclo([Sar][dF]V[Sar][dF]V))
IC50: > 100 µM
IC50 (P. falciparum strain 3D7 [2]): 7.7 µM
intrinsic microsomal clearance (Clint), human [4]: 3.60 mL/(min g) tissue
intrinsic microsomal clearance (Clint), mouse [7]: 7.52 mL/(min g) tissue

CC[C@@H](C)[C@@H]1NC(=O)[C@@H](Cc2ccccc2)NC(=O)CN(C)C(=O)[C@H]([C@H](C)CC)NC(=O)[C@@H](Cc2ccccc2)NC(=O)CN(C)C1=O [Compound 16] (cyclo([Sar][dF][aIle][Sar][dF][aIle]))
IC50: > 100 µM
IC50 (P. falciparum strain 3D7 [2]): 2.2 µM
intrinsic microsomal clearance (Clint), human [4]: 18.90 mL/(min g) tissue
intrinsic microsomal clearance (Clint), mouse [7]: 47.71 mL/(min g) tissue

CC[C@@H](C)[C@@H]1NC(=O)[C@@H](Cc2ccc(Cl)cc2)NC(=O)CN(C)C(=O)[C@H]([C@H](C)CC)NC(=O)[C@@H](Cc2ccc(Cl)cc2)NC(=O)CN(C)C1=O [Compound 17] (cyclo([Sar][dPhe(4-Cl)][aIle][Sar][dPhe(4-Cl)][aIle]))
IC50: 26 µM
% human serum albumin binding (%HSA) (human serum albumin): 95% and 95.24%
IC50 (P. falciparum strain 3D7 [2]): 1.8 µM
solubility kinetic [6]: 34 µg/mL (≈ 46.5 µM)

CC[C@@H](C)[C@@H]1NC(=O)[C@@H](Cc2ccc(OC)cc2)NC(=O)CN(C)C(=O)[C@H]([C@H](C)CC)NC(=O)[C@@H](Cc2ccc(OC)cc2)NC(=O)CN(C)C1=O [Compound 18] (cyclo([Sar][dY](Me)[aIle][Sar][dY](Me)[aIle]))
IC50: > 100 µM
% human serum albumin binding (%HSA) (human serum albumin): 77.2%
IC50 (P. falciparum strain 3D7 [2]): 4.1 µM
intrinsic microsomal clearance (Clint), human [4]: 8.18 mL/(min g) tissue
solubility kinetic [6]: 124 µg/mL (≈ 172 µM)
intrinsic microsomal clearance (Clint), mouse [7]: 13.25 mL/(min g) tissue

CC[C@@H](C)[C@@H]1NC(=O)[C@@H](CC(C)C)NC(=O)CN(C)C(=O)[C@H]([C@H](C)CC)NC(=O)[C@@H](CC(C)C)NC(=O)CN(C)C1=O [Compound 19] (cyclo([dL][aIle][Sar][dL][aIle][Sar]))
% human serum albumin binding (%HSA) (human serum albumin): 37% and 37.15%
remaining at 2 h [3]: 88%
intrinsic microsomal clearance (Clint), human [4]: 6.07 mL/(min g) tissue
solubility kinetic [6]: ≥ 184 µg/mL
intrinsic microsomal clearance (Clint), mouse [7]: 5.79 mL/(min g) tissue

hirsutellide A
IC50 (Plasmodium falciparum) (Plasmodium falciparum): 2.8 µg/mL
MIC (M. tuberculosis H37Ra) (M. tuberculosis H37Ra): 6 to 12 µg/mL
